The source of these data is PMC11393732 (RSC Medicinal Chemistry, 2024).

The structures appear in SMILES notation.

The test system of one data set is CSC growth. Particulars: most cell-based assays ref 16,17; cited from earlier work.
The next data set has as its target KDM3B (Homo sapiens, UniProt Q7LBC6). The data set is described as follows: Western blot KDM3B degradation in SW480 cells. In kind it is cell-based. Particulars: SW480 cells, 16 hours. The method in brief:
(§1)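 SW480 cells exposed to test compound for 16 h, then total lysates protein-normalised and run on SDS-PAGE. Semi-dry transfer to PVDF, 1 h block in 5% milk. Primary antibody overnight at 4 °C in 1% milk, secondary 1 h at RT, TBST washes, α-tubulin as loading control. Rescue arms co-treated with MLN4924 (1 μM) or pomalidomide (100 μM). Test compound at 0.1 μM for the KDM3A blot and 1 μM for the KDM3B blot.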
On the technique in general: In western blotting, separated proteins are transferred to a membrane and probed.

Another data set deals with T1, KDM3A (Homo sapiens, UniProt Q9Y4C1).
T1 sequence (Q9Y4C1 1-1321): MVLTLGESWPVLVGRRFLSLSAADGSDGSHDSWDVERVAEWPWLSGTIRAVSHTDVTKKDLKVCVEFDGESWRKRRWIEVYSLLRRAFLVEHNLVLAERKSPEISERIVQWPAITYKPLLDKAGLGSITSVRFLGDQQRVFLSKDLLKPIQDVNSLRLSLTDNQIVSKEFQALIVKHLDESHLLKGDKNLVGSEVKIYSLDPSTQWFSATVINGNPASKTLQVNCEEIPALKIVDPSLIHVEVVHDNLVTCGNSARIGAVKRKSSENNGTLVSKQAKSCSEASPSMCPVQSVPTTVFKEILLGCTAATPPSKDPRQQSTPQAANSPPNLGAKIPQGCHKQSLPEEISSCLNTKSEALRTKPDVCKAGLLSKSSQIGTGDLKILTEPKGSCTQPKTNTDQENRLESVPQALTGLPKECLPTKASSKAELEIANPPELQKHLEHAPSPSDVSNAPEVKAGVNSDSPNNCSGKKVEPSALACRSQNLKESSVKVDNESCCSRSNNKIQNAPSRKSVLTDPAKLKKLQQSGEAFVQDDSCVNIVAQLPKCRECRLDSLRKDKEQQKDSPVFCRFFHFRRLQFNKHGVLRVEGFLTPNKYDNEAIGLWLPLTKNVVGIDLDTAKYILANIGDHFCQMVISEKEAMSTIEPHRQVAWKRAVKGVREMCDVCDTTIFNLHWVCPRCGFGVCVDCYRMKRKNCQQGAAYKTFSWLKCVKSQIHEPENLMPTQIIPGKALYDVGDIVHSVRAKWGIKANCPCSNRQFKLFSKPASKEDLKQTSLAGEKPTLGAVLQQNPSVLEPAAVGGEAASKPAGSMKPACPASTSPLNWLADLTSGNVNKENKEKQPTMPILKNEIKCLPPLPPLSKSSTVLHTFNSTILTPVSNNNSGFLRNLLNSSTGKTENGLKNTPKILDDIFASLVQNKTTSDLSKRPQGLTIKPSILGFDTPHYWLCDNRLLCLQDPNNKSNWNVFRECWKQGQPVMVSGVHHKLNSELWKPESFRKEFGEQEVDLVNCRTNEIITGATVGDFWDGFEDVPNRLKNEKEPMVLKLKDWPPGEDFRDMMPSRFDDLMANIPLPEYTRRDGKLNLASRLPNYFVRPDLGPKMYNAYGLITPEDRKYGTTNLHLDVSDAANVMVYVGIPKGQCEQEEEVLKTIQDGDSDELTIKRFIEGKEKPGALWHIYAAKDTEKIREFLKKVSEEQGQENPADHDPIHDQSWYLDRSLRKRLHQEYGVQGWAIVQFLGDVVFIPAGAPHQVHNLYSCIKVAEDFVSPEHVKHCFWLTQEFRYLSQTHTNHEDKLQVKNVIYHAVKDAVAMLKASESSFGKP
The data set is described as follows: Western blot KDM3A degradation in SW480 cells. In kind it is cell-based. Particulars: SW480 cells, 16 hours. The method in brief: as §1

Data set [1] has as its system 293T cells expressing a TCF-responsive luciferase reporter (293T-TCF-Luc). Briefly: Wnt luciferase reporter assay. Format: cell-based. As to conditions: Homo sapiens, HEK-293T, 16 h, read-out: IC50 (293T-TCF-Luc). The gist of the method: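 293T cells stably transduced with a lentiviral TCF/LEF–luciferase reporter and selected in puromycin ([…], 4 days). Seeded at 100 000 cells/well and dosed with test compound on attachment. Wnt signalling stimulated with 20 mM LiCl 4 h later. Lysates taken at 16 h; Bright-Glo luminescence normalised to total protein.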
For orientation: Reporter assays use an easily measured gene product as a stand-in for the process of interest.

The test system of the next data set is ALDH^high-HCP-1 CSCs. Briefly: Tumor sphere formation assay HCP-1. Particulars: 2 weeks. Format: cell-based, human. The gist of the method: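 Trypsinised cells passed through a 40 μm strainer and stained with ALDEFLUOR. ALDHHigh cells sorted by FACS, with DEAB-treated cells as gating control. Plated at 1000 cells/well on ultra-low attachment in serum-free MEBM containing 2% B27, 20 ng mL−1 EGF, 10 ng mL−1 FGF, 1 ng mL−1 hydrocortisone, 5 μg mL−1 insulin and 100 μM β-mercaptoethanol. Dosed 1 h after plating; medium renewed at 1 week. Spheres >40 μm counted at 2 weeks for ED50.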

The nature of data set [2]: Hepatic metabolism S9 fraction incubation, human. Particulars: 0.1 μM, plus glutathione, UDPGA, PAPS, 37 °C.
In data set [3] the test system is Wnt target genes in SW480 cells. The data set is described as follows: RT-qPCR of Wnt target gene expression in SW480. Format: cell-based, human. The gist of the method:
(§2)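 Cells in 6-well plates exposed to test compound for 16 h. Total RNA extracted; 1 μg reverse-transcribed with M-MuLV and random hexamers. SYBR Green qPCR for the named genes, quantified by 2ΔΔct against tubulin. Mean ± SD; unpaired two-tailed Student's t-test.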
(In general: Quantitative PCR measures a nucleic acid by following its amplification.)

For the next data set, the system named is HCP-1 cells. Briefly: Clonogenic assay HCP-1. Format: cell-based, human. As to conditions: HCP-1, 2 weeks. The method in brief: (§3)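 Cells kept in DMEM with 10% FBS and 1% pen–strep, seeded at 500 cells/well and dosed with test compound once attached. Medium refreshed every 3 days for 2 weeks. Colonies stained with 0.5% crystal violet and photographed. ED50 obtained by image analysis.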

Data set [4] concerns KDM4 family proteins (KDM4A, KDM4B and KDM4C). The data set is described as follows: Western blot KDM4 family proteins in SW480 cells. In kind it is cell-based, human. The method in brief:
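Lysates from compound-treated SW480 cells normalised for total protein and resolved by SDS-PAGE. Semi-dry transfer to PVDF, 1 h block in 5% milk. Overnight incubation at 4 °C with anti-KDM4A, -KDM4B or -KDM4C antibody in 1% milk, secondary 1 h at RT, TBST washes, α-tubulin as loading control.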

Data set [5] deals with Wnt target genes in HCP-1 cells. Briefly: RT-qPCR of Wnt target gene expression in HCP-1. In kind it is cell-based, human. The method in brief:
as §2

The next data set relates to SW480 cells. Briefly: Clonogenic assay SW480. In kind it is cell-based, human. Particulars: SW480, 2 weeks. The method in brief: as §3
In another data set the test system is CRL-1790 cells. Briefly: CCK-8 based toxicity assay. In kind it is cell-based, human. The method in brief: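 Non-malignant human colon epithelial CRL-1790 cells grown in EMEM with 10% FBS and 1% pen–strep at 37 °C and 5% CO2. Seeded at 3 × 10^3 cells/well in 96-well plates, then exposed to test compound. Viability read by CCK-8 at 48 h as OD 450 nm. TD50 derived from the dose–response.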

A short description of data set [6]: Hepatic metabolism S9 fraction incubation, rat. As to conditions: 0.1 μM, plus glutathione, UDPGA, PAPS, 37 °C.

Sequence of KDM3B (Q7LBC6 whole entry): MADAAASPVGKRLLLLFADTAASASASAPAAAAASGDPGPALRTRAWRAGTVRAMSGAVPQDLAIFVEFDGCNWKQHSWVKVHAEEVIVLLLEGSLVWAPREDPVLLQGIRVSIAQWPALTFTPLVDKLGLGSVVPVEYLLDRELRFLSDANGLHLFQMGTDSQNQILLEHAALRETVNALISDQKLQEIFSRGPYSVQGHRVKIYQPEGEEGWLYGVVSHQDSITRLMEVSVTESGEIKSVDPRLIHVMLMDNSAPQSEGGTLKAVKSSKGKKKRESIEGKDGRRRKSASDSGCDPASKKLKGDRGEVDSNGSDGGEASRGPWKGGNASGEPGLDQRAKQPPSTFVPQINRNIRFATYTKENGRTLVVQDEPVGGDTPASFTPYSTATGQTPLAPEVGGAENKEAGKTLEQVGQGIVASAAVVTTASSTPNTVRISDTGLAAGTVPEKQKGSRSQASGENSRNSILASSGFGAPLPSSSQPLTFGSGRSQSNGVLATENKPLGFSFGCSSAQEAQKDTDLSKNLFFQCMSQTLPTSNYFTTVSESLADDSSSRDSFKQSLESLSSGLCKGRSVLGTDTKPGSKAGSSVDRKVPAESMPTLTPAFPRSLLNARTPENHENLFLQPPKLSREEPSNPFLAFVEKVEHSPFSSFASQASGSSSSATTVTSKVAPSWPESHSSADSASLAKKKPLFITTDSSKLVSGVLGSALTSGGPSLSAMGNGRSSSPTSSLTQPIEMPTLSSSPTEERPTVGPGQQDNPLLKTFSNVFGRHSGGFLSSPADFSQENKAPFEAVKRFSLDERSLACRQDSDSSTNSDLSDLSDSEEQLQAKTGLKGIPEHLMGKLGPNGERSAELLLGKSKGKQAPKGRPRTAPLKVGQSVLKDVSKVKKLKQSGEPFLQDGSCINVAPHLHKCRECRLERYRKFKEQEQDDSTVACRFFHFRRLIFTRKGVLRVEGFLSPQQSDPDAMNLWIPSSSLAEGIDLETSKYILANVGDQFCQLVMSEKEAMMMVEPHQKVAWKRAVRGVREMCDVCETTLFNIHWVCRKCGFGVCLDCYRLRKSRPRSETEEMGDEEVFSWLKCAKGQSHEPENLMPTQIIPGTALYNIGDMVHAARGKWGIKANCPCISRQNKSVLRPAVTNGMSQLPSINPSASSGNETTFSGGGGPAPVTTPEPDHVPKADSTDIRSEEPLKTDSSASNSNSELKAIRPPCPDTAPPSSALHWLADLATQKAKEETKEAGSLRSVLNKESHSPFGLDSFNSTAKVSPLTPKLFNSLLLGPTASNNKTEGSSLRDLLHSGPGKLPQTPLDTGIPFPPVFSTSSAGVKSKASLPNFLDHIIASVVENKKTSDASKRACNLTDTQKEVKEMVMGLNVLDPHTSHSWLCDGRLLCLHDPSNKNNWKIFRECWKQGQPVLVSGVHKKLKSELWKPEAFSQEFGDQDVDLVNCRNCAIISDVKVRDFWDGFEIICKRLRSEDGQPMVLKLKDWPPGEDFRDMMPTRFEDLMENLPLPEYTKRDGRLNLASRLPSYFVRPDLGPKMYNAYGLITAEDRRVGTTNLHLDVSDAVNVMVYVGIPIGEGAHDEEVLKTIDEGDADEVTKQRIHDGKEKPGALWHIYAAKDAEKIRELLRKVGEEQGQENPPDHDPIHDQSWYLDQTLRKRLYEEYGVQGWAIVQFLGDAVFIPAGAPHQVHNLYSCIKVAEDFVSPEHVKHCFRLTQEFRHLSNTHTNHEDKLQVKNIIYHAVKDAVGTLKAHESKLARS

One may read the IC50 as the concentration at which inhibition is half-maximal. On to `O=C(O)c1ccc(O)c2ncccc12` [IOX1, 8-Hydroxyquinoline-5-carboxylic acid, reference compound], for which the “effective concentrations for suppressing CSC growth” value in the data set on CSC growth was 20 to 50 µM. Moreover, the “KDM3B degradation (western blot)” value on KDM3B was “did not induce KDM3A and KDM3B degradation”. Moreover, the “KDM3A degradation (western blot)” value at KDM3A is “did not induce KDM3A and KDM3B degradation”. In addition, the IC50 in data set [1] is 48.6 µM. For the same molecule, the “ED50 HCP-1 (tumor sphere formation)” value in the data set with ALDH^high-HCP-1 CSCs stood at 10.1 µM.
One may read the half-life as the time needed for the level to fall by half in the phase considered. As for `CC(C)NCC(O)COc1cccc2ccccc12` (stereo not drawn) [Propranolol, reference compound], in data set [2] (human, s9, t 1/2 Human (liver, S9)), the half-life at 0.1 μM is more than 2 h.
Turning to `O=C1CCC(N2C(=O)c3cccc(NCCOCCOCCOCCOCCOCCOCCNC(=O)c4ccc(O)c5ncccc45)c3C2=O)C(=O)N1` (stereo not drawn) [Compound 6, N-(20-((2-(2,6-Dioxopiperidin-3-yl)-1,3-dioxoisoindolin-4-yl)amino)-3,6,9,12,15,18-hexaoxaicosyl)-8-hydroxyquinoline-5-carboxamide], at KDM3B, the “KDM3B degradation (western blot)” value is “limited ability to degrade KDM3A and KDM3B”. Further, the “suppression of Wnt target gene expression (AXIN2, DKK1, CCND1)” value in [3] (SW480, 50 μM, 16-hour treatment, in most cases) is given as not below 50%; in [5] (HCP-1, 50 μM, 16-hour treatment, in most cases), not below 50%. The “expression of colorectal CSC signature genes (ASCL2, RNF43, ZNRF3, LGR5)” value was “strongly inhibited” in data set [3] (SW480, 16 hours) and “strongly inhibited” in data set [5] (HCP-1, 16 hours). Moreover, the “KDM3A degradation (western blot)” value on KDM3A is “limited ability to degrade KDM3A and KDM3B”. Moreover, the colony formation result with HCP-1 cells and in the data set with SW480 cells was “potently inhibited the colony formation” each time. Further, the “effect on KDM4 family proteins” value in data set [4] is “not dramatically affected”. Also, the “ED50 HCP-1 (tumor sphere formation)” value in the data set with ALDH^high-HCP-1 CSCs came to 0.51 µM. Further, in the data set with CRL-1790 cells (60 μM, two-day treatment), the “cell growth of CRL-1790” value is on record as “not dramatically affected”. The “TD50 CRL-1790” value in the data set with CRL-1790 cells (CCK8 assay, 48 h post drug treatment) is 400.3 µM.
Turning to `O=C1CCC(N2C(=O)c3cccc(NCCOCCOCCOCCOCCOCCNC(=O)c4ccc(O)c5ncccc45)c3C2=O)C(=O)N1` (stereo not drawn) [Compound 5, N-(17-((2-(2,6-Dioxopiperidin-3-yl)-1,3-dioxoisoindolin-4-yl)amino)-3,6,9,12,15-pentaoxaheptadecyl)-8-hydroxyquinoline-5-carboxamide], the “KDM3B degradation (western blot)” value on KDM3B was “little effect in degrading KDM3A and KDM3B”. The “KDM3A degradation (western blot)” value on KDM3A was “little effect in degrading KDM3A and KDM3B”.
For `O=C(O)Cc1ccccc1Nc1c(Cl)cccc1Cl` [Diclofenac, reference compound], the “CLint Rat (liver, S9)” value in data set [6] worked out at 6.8 µL/min/mg. Also, the “CLint Human (liver, S9)” value in data set [2] stood at 37.5 µL/min/mg.
With `O=C1CCC(N2C(=O)c3cccc(NCCOCCOCCOCCNC(=O)c4ccc(O)c5ncccc45)c3C2=O)C(=O)N1` (stereo not drawn) [Compound 3, N-(2-(2-(2-(2-((2-(2,6-Dioxopiperidin-3-yl)-1,3-dioxoisoindolin-4-yl)amino)ethoxy)ethoxy)ethoxy)ethyl)-8-hydroxyquinoline-5-carboxamide], on KDM3B, the “KDM3B degradation (western blot)” value was “little effect in degrading KDM3A and KDM3B”. For the same molecule, on KDM3A, the “KDM3A degradation (western blot)” value was “little effect in degrading KDM3A and KDM3B”.
